Test results reported in ChEMBL document CHEMBL3526133, “Identifying a selective substrate and inhibitor pair for the evaluation of CYP2J2 activity” (Drug Metab Dispos, 2012).
Counter-ions that a name gives are not always drawn.

Key:
Cytochrome P450 2J2 [1] = molecular target: T1, Cytochrome P450 2J2 (Homo sapiens, UniProt P51589); assay: Drug metabolism assessed as recombinant CYP2J2 (unknown origin)-mediated compound formation treated with amiodarone at 1 uM after 5 to 45 mins by LC-MS/MS analysis; format: ADME; settings: recombinant enzyme
T1 sequence (P51589 whole entry): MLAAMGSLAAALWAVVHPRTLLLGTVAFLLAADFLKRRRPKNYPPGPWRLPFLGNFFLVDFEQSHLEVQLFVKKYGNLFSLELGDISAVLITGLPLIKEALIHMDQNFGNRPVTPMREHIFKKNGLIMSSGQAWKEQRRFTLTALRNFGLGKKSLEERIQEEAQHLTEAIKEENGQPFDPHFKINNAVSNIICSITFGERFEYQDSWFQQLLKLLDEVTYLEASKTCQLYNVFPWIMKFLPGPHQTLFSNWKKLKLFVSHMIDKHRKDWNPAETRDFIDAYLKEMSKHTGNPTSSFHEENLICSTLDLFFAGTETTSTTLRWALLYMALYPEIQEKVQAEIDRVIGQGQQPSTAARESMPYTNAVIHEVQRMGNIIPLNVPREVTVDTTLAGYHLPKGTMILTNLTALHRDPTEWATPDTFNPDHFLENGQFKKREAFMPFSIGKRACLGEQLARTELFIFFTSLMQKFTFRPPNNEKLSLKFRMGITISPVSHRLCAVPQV
Procedure, shortened: (§1)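 Preincubated, then started with NADPH-regenerating system (1 mM NADPH final). Aliquots taken at 0, 5, 10, 20, 30, 45 min and quenched in acetonitrile with internal standard. No-NADPH controls included. Products measured by LC-MS/MS.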

Cytochrome P450 2J2 [2] = molecular target: T1, Cytochrome P450 2J2; assay: Drug metabolism in human liver microsomes assessed as CYP2J2-mediated compound formation treated with amiodarone at 1 uM after 5 to 45 mins by LC-MS/MS analysis; format: ADME
[3] = Retention time in potassium phosphate buffer treated with amiodarone hydrochloride at 30 uM by HPLC analysis; format: physicochemical
Cytochrome P450 3A4 = Cytochrome P450 3A4 (Homo sapiens, UniProt P08684); assay: Drug metabolism assessed as recombinant CYP3A4 (unknown origin)-mediated compound formation treated with amiodarone at 1 uM after 5 to 45 mins by LC-MS/MS analysis; format: ADME; settings: recombinant enzyme; procedure, shortened: as §1
Cytochrome P450 3A4, sequence (P08684 whole entry): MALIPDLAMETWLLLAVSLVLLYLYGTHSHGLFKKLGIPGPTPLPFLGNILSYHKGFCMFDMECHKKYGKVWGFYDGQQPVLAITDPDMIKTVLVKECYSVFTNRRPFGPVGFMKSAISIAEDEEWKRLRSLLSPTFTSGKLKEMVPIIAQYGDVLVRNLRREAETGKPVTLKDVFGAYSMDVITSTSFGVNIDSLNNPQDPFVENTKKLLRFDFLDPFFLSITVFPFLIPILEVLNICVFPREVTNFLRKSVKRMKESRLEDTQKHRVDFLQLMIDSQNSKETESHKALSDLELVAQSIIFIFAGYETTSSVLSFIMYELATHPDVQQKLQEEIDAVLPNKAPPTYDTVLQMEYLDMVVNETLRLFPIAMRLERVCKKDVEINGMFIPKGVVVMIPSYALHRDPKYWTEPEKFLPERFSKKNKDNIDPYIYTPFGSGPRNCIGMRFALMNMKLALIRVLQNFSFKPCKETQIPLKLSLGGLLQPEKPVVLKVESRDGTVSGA

Cytochrome P450 1A2 = molecular target: T2, Cytochrome P450 1A2 (Homo sapiens, UniProt P05177)
T2 sequence (P05177 whole entry): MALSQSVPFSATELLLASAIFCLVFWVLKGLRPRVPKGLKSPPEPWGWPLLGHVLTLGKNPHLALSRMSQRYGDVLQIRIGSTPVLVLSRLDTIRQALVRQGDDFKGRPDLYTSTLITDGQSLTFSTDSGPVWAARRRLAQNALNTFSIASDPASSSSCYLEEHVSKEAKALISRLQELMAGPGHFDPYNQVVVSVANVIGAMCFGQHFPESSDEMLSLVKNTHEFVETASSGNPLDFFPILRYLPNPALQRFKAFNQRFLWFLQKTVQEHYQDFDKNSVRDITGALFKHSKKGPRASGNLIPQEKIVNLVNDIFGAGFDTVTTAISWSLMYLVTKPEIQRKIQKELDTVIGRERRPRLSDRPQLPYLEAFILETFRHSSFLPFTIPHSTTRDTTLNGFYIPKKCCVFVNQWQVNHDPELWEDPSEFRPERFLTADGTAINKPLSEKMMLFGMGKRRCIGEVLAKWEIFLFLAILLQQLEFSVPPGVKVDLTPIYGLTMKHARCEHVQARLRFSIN

CYP2J2 [4] = molecular target: T3, CYP2J2 (Homo sapiens, UniProt P51589); assay: in vitro
T3 sequence (P51589 whole entry): T1 sequence (P51589 whole entry)

CYP2J2 [5] = molecular target: T3, CYP2J2; assay: in vitro; remark: listed apart in the source
Cytochrome P450 2D6 = Cytochrome P450 2D6 (Homo sapiens, UniProt P10635)
Cytochrome P450 2D6, sequence (P10635 whole entry): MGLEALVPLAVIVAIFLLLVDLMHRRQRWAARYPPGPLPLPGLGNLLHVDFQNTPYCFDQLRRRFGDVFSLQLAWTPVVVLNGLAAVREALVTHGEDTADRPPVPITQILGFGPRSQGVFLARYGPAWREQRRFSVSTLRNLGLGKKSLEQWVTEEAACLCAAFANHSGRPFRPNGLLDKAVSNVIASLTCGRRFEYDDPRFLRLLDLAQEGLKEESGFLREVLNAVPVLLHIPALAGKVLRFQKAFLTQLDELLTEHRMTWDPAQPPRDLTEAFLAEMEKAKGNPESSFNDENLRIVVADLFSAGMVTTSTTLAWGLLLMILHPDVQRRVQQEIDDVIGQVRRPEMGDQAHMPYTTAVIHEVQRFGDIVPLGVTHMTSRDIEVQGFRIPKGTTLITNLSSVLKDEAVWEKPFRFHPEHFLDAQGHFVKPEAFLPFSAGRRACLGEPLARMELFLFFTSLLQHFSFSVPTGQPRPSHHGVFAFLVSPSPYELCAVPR

Cytochrome P450 2C19 = Cytochrome P450 2C19 (Homo sapiens, UniProt P33261)
Cytochrome P450 2C19, sequence (P33261 whole entry): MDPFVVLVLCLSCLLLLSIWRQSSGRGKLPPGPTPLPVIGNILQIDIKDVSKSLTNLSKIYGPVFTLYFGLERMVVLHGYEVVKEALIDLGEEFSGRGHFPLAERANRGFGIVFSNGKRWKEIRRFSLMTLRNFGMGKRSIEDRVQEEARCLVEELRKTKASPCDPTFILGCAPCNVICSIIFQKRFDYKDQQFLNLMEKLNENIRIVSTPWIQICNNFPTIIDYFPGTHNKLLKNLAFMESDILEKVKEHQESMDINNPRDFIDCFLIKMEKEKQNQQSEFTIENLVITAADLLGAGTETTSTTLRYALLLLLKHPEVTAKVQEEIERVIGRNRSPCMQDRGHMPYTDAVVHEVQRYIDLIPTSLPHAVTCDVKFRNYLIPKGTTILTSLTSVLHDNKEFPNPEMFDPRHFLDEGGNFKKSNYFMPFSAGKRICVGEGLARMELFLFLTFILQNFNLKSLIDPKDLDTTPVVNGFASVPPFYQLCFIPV

Cytochrome P450 2C9 = Cytochrome P450 2C9 (Homo sapiens, UniProt P11712)
Cytochrome P450 2C9, sequence (P11712 whole entry): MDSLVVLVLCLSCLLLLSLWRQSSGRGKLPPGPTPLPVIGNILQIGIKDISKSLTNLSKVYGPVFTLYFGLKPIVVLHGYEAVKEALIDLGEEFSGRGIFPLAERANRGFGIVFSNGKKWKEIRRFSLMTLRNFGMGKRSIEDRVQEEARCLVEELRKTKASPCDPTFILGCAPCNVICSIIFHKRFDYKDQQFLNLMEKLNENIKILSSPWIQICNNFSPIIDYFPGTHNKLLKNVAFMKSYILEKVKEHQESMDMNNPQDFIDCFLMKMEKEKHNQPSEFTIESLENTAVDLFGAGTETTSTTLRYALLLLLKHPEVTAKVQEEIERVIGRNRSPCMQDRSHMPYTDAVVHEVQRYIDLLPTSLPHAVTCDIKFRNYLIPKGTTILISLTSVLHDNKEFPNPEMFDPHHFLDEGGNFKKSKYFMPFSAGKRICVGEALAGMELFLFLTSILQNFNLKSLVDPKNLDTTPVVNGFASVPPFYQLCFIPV

Cytochrome P450 2C8 = molecular target: T4, Cytochrome P450 2C8 (Homo sapiens, UniProt P10632)
T4 sequence (P10632 whole entry): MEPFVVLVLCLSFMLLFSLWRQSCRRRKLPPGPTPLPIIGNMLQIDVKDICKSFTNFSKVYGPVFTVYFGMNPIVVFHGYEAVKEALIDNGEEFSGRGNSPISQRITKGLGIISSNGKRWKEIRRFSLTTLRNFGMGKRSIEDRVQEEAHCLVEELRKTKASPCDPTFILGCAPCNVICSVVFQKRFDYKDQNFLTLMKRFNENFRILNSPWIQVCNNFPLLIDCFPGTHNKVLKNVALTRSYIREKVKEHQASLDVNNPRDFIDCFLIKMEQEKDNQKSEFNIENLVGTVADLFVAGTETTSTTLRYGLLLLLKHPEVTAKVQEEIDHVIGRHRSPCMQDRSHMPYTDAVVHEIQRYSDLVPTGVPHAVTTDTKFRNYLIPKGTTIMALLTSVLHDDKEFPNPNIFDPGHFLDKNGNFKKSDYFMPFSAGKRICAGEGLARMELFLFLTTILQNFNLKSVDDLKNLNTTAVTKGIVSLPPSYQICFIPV

CYP2C8 [6] = molecular target: T5, CYP2C8 (Homo sapiens, UniProt P10632); assay: in vitro; settings: human liver microsomes, probe paclitaxel (metabolite formation)
T5 sequence (P10632 whole entry): T4 sequence (P10632 whole entry)

CYP2D6 = CYP2D6 (Homo sapiens, UniProt P10635); assay: Inhibition of CYP2D6-mediated dextromethorphan metabolite formation in human liver microsomes at 0.3 uM after 8 mins by LC-MS/MS analysis relative to control; format: ADME; settings: probe dextromethorphan (metabolite formation)
CYP2D6, sequence (P10635 whole entry): as the sequence (P10635 whole entry) above
Procedure, shortened: (§2)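 Pooled HLM with probe cocktail: phenacetin 10 µM, paclitaxel 5 µM, diclofenac 5 µM, S-mephenytoin 40 µM, dextromethorphan 5 µM, midazolam 2 µM. […] Preincubated 15 min, then started with NADPH-regenerating system (1 mM NADPH). Reaction run 8 min, quenched in acetonitrile with internal standard. Metabolites measured by LC-MS/MS; % inhibition given as mean ± S.D.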

CYP2C19 = CYP2C19 (Homo sapiens, UniProt P33261); assay: Inhibition of CYP2C19-mediated S-mephenytoin metabolite formation in human liver microsomes at 0.3 uM after 8 mins by LC-MS/MS analysis relative to control; format: ADME; settings: probe S-mephenytoin (metabolite formation); procedure, shortened: as §2
CYP2C19, sequence (P33261 whole entry): as the sequence (P33261 whole entry) above

CYP1A2 = molecular target: T6, CYP1A2 (Homo sapiens, UniProt P05177); assay: Inhibition of CYP1A2-mediated phenacetin metabolite formation in human liver microsomes at 0.3 uM after 8 mins by LC-MS/MS analysis relative to control; format: ADME; settings: probe phenacetin (metabolite formation); procedure, shortened: as §2
T6 sequence (P05177 whole entry): T2 sequence (P05177 whole entry)

CYP2C9 = CYP2C9 (Homo sapiens, UniProt P11712); assay: Inhibition of CYP2C9-mediated diclofenac metabolite formation in human liver microsomes at 0.3 uM after 8 mins by LC-MS/MS analysis relative to control; format: ADME; settings: probe diclofenac (metabolite formation); procedure, shortened: as §2
CYP2C9, sequence (P11712 whole entry): as the sequence (P11712 whole entry) above

CYP2C8 [7] = molecular target: T5, CYP2C8; assay: Inhibition of CYP2C8-mediated paclitaxel metabolite formation in human liver microsomes at 0.3 uM after 8 mins by LC-MS/MS analysis relative to control; format: ADME; settings: probe paclitaxel (metabolite formation); procedure, shortened: as §2
CYP3A4 = CYP3A4 (Homo sapiens, UniProt P08684); assay: Inhibition of CYP3A4-mediated midazolam metabolite formation in human liver microsomes at 0.3 uM after 8 mins by LC-MS/MS analysis relative to control; format: ADME; settings: probe midazolam (metabolite formation); procedure, shortened: as §2
CYP3A4, sequence (P08684 whole entry): as the sequence (P08684 whole entry) above

Cytochrome P450 2J2 [8] = molecular target: T1, Cytochrome P450 2J2; assay: Drug metabolism in human liver microsomes assessed as CYP2J2-mediated astemizole O-demethylation measured per pmol protein at 0.3 uM after 5 mins by LC-MS/MS analysis; format: ADME
[9] = recombinant CYP2J2, probe astemizole (O-demethylation)
[10] = recombinant CYP2J2, probe terfenadine (hydroxylation)

| SMILES | IC50 (Cytochrome P450 1A2) | activity at 5 min, 30 µM (CYP2J2 [4]; [9]) | activity at 5 min, 30 µM (CYP2J2 [5]; [10]) | IC50 (Cytochrome P450 2D6) | IC50 (Cytochrome P450 2C19) | IC50 (Cytochrome P450 2C9) | IC50 (Cytochrome P450 2C8) | other results |
| --- | --- | --- | --- | --- | --- | --- | --- | --- |
| CCN(CC)CCOc1c(I)cc(C(=O)c2c(CCCCO)oc3ccccc23)cc1I | – | – | – | – | – | – | – | Drug metabolism (Cytochrome P450 2J2 [1]): metabolite_detected; Drug metabolism (Cytochrome P450 2J2 [2]): metabolite_detected; Retention_time [3]: 12.7 min |
| CCN(CC)CCOc1c(I)cc(C(=O)c2c(CCC(C)O)oc3ccccc23)cc1I (stereo unspecified) | – | – | – | – | – | – | – | Drug metabolism (Cytochrome P450 2J2 [1]): metabolite_detected; Drug metabolism (Cytochrome P450 2J2 [2]): metabolite_detected; Drug metabolism (Cytochrome P450 3A4): metabolite_detected; Retention_time [3]: 13.2 min |
| COc1ccc(CCN(C)CCCC(C#N)(c2ccc(OC)c(OC)c2)C(C)C)cc1OC (stereo unspecified) | > 30 µM | 69.1% | 1.3% | – | – | – | – | – |
| CCCSc1ccc2nc(NC(=O)OC)[nH]c2c1 [ALBENDAZOLE] | > 30 µM | – | – | > 30 µM | > 30 µM | > 30 µM | > 30 µM | – |
| CCCCc1oc2ccccc2c1C(=O)c1cc(I)c(OCCN(CC)CC)c(I)c1 [AMIODARONE] | – | – | – | – | – | – | – | activity at 5 min, 30 µM (CYP2J2 [4]; recombinant enzyme): 18.7%; inhibition at 8 min, 5 µM (CYP2C8 [6]): 32.7%; activity at 5 min, 30 µM (CYP2J2 [5]; recombinant enzyme): 39% |
| COc1ccc(CCN2CCC(Nc3nc4ccccc4n3Cc3ccc(F)cc3)CC2)cc1 [ASTEMIZOLE] | > 30 µM | – | 8.3% | > 30 µM | 13.7 µM | > 30 µM | > 30 µM | inhibition at 8 min, 0.3 µM (CYP2D6): 8.5%; inhibition at 8 min, 0.3 µM (CYP2C19): 6%; inhibition at 8 min, 0.3 µM (CYP1A2): -0.6%; inhibition at 8 min, 0.3 µM (CYP2C9): -2.7%; inhibition at 8 min, 0.3 µM (CYP2C8 [7]): 1.1%; inhibition at 8 min, 0.3 µM (CYP3A4): 20.3%; Drug metabolism (Cytochrome P450 2J2 [8]): 32 pmol/min |
| CC(C)COCC(CN(Cc1ccccc1)c1ccccc1)N1CCCC1 (stereo unspecified) [BEPRIDIL] | > 30 µM | – | – | > 30 µM | – | – | > 30 µM | – |
| Clc1ccccc1C(c1ccccc1)(c1ccccc1)n1ccnc1 [CLOTRIMAZOLE] | – | 5.6% | 14.1% | 0.883 µM | 7.41 µM | 0.136 µM | – | – |
| C#C[C@]1(O)CC[C@H]2[C@@H]3CCC4=Cc5oncc5C[C@]4(C)[C@H]3CC[C@@]21C [DANAZOL] | > 30 µM | 8% | 1.6% | – | – | – | 1.95 µM | – |
| COC(=O)C1=C(C)NC(C)=C(C(=O)OC(C)C)C1c1cccc2nonc12 (stereo unspecified) [ISRADIPINE] | 28.3 µM | 13.6% | 23.7% | – | – | – | – | – |
| Cc1c(OCC(F)(F)F)ccnc1C[S+]([O-])c1nc2ccccc2[nH]1 (stereo unspecified) [LANSOPRAZOLE] | 6.46 µM | 71.1% | 0.7% | 2.9 µM | 13.4 µM | 19.2 µM | 5.75 µM | – |
| Cc1ccccc1C(OCCN(C)C)c1ccccc1 (stereo unspecified) [ORPHENADRINE] | > 30 µM | 102% | 1.2% | – | 24.2 µM | > 30 µM | > 30 µM | – |
| Fc1ccc([C@@H]2CCNC[C@H]2COc2ccc3c(c2)OCO3)cc1 [PAROXETINE HYDROCHLORIDE] | 5.33 µM | 39% | 31.6% | – | – | > 30 µM | > 30 µM | – |
| O=c1[nH]c2ccccc2n1C1CCN(CCCC(c2ccc(F)cc2)c2ccc(F)cc2)CC1 [PIMOZIDE] | > 30 µM | 6.6% | 27.3% | – | – | – | > 30 µM | – |
| O=c1c(O)c(-c2ccc(O)c(O)c2)oc2cc(O)cc(O)c12 [QUERCETIN] | – | 44.7% | 29.8% | 18.8 µM | – | – | – | – |
